Each structure is given as a SMILES string.

Drawing on PubChem BioAssay AID652278 (Broad Institute, 2013), this text covers slope of emergence day vs concentration for 11 compounds.

The test system of this assay is T. cruzi CAI/72 in J774, trypomastigote emergence, microscopy. As to the kind of experiment: trypomastigote re-emergence after compound withdrawal – imaging, CAI/72 strain, J774 macrophages, dry powder, set 2, mechanism study, late-stage follow-up (AID 652278). Particulars: hits give high values. The procedure, abridged: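 Test system – J774 macrophages, 9000 rad-arrested, infected with T. cruzi CAI/72 · Technique – daily microscopic scoring of emerging trypomastigotes · Evaluation – slope, emergence day versus concentration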
Consider `CC(C)N1C[C@@H](CN(C)Cc2ccc(Cl)cc2)Oc2c(NC(=O)c3ccncc3)cc(F)cc2C1=O`, for which the slope of emergence day vs concentration was 5. Next, `CC(C)N1C[C@@H](CN(C)CCc2ccc(Cl)c(Cl)c2)Oc2c(NC(=O)c3ccncc3)cccc2C1=O`: 5.

With `CC(C)N1C[C@@H](CN(C)Cc2ccc(Cl)cc2)Oc2c(NC(=O)c3ccncc3)cccc2C1=O`, the slope of emergence day vs concentration was 5.

Take `CC(C)N1C[C@@H](CN(C)Cc2ccc(Oc3ccccc3)cc2)Oc2c(NC(=O)c3ccncc3)cccc2C1=O`: the slope of emergence day vs concentration was 5. Take `CC(C)N1C[C@H](CN(C)Cc2ccc(Cl)cc2)Oc2c(NC(=O)c3ccncc3)cccc2C1=O`: the slope of emergence day vs concentration is 5.

As to `CN(C)CC#Cc1cccc(-c2nc(C(=O)N[C@@H]3CCN(Cc4ccccc4)C3)cc3c2[C@@H](CCO)N(S(=O)C(C)(C)C)C3)c1` (stereo partly specified), the slope of emergence day vs concentration was 1.89. Next, `CN(C)C(=O)c1cccc(-c2ccc([C@H]3[C@H](CO)N4CCCCN(C(=O)C5CCC5)C[C@@H]34)cc2)c1`: 1.89; `CC(C)N1C[C@@H](CN(C)Cc2ccc(Cl)c(Cl)c2)Oc2c(NC(=O)c3ccncc3)cccc2C1=O`: 5; `CC(C)N1C[C@@H](CN(C)CCc2ccc(Cl)cc2)Oc2c(NC(=O)c3ccncc3)cccc2C1=O`: 5. On to `CC(C)N1C[C@@H](CN(C)Cc2ccc(Cl)cc2)Oc2c(C(=O)Nc3ccncc3)cccc2C1=O`, for which the slope of emergence day vs concentration was 5.

Turning to `CN(C)CC#Cc1cccc(-c2nc(C(=O)NCc3ccc4c(c3)OCO4)cc3c2[C@@H](CCO)N(S(=O)C(C)(C)C)C3)c1` (stereo partly specified), the slope of emergence day vs concentration is 2.02.
